Key:
[1] = Half life in human liver microsomes at 10 uM by LC-MS/MS analysis; type: ADME, microsome
Liver [2] = assay: Metabolic stability in human liver microsomes assessed as compound remaining at 10 uM after 1 hr by LC-MS/MS analysis; type: ADME, microsome
Procedure, shortened: (§1)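 Compound stability was measured in human or mouse liver microsomes as percent remaining after 1 h. Data came from two independent experiments, each run in triplicate.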

[3] = Cytotoxicity in human HepG2 cells after 48 hrs by Cell-titer Glo reagent based assay; conditions: read-out: LD50
Procedure, shortened: (§2)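 Cells (HEK293, HepG2 or BEAS2B) exposed to compounds at a range of concentrations for 48 h; viability read by Cell-Titer Glo luminescence. Normalized to DMSO (negative) and 3-dibutylamino-1-(4-hexyl-phenyl)-propan-1-one at 150 μM final in DMSO (positive).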

Liver [4] = assay: Metabolic stability in mouse liver microsomes assessed as compound remaining at 10 uM after 1 hr by LC-MS/MS analysis; type: ADME, microsome; procedure, shortened: as §1
[5] = Cytotoxicity in human BEAS2B cells after 48 hrs by Cell-titer Glo reagent based assay; parameters: species or system BEAS-2B; conditions: read-out: LD50; procedure, shortened: as §2
[6] = Cytotoxicity in HEK293 cells after 48 hrs by Cell-titer Glo reagent based assay; conditions: human, read-out: LD50; procedure, shortened: as §2
Liver [7] = assay: (§3) Half life in mouse liver microsomes at 10 uM by LC-MS/MS analysis; type: ADME, microsome; conditions: microsomes, 10 µM
[8] = as §3; type: ADME, microsome; conditions: liver microsomes
[9] = Solubility of the compound in 50% PBS/40% propylene glycol/10% DMSO at 10 uM; type: physicochemical; conditions: buffer
Mus musculus = assay: Neurotoxicity in Swiss Webster mouse assessed as induction of senorimotor impairment at 40 mg/kg, ip administered 10 mins prior to testing and measured for 3 mins at 10 to 60 mins after drug administration by rotarod method; type: toxicity, organism-based; conditions: in vivo
Procedure, shortened: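 Swiss Webster mice, pre-trained at 15 rpm until they held on for 3 min at three consecutive sessions, were given a single i.p. dose of 40 mg/kg in 10% DMSO/40% propylene glycol/50% PBS. Rotarod at 15 rpm for 3 min at 10, 30 and 60 min after dosing. Falls before 3 min scored as fail, with time of fall recorded. N = 10, mean ± SEM. Vehicle and diazepam 5 mg/kg i.p. controls. Mice rested 2–3 days between doses.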

[10] = Solubility of the compound in PBS/1% DMSO at 10 uM; type: physicochemical; conditions: buffer
Procedure, shortened: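 Solubility was judged at 10 μM in PBS containing 1% DMSO.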

SMILES	half-life at 10 µM [1]	Stability (Liver [2])	CC50 at 48 h [3]	Stability (Liver [4])	CC50 at 48 h [5]	CC50 at 48 h [6]	t1/2 (Liver [7])	half-life at 10 µM [8]	solubility [9]	Activity (Mus musculus)	solubility [10]
COc1ccc2c(c1)C(=O)N1CCC[C@H]1c1c(C(=O)NC(C)(C)C)ncn1-2	3.23 h	92.8%	> 400 µM	4.2%	> 400 µM	> 200 µM	10.4 h	–	–	–	–
COc1ccc2c(c1)C(=O)N1CCC[C@H]1c1c(C(=O)O)ncn1-2	1.33 h	56.1%	> 400 µM	52.9%	> 400 µM	> 400 µM	–	1.22 h	–	–	–
COc1ccc2c(c1)C(=O)N1CCC[C@H]1c1c(C(=O)OCC(C)C)ncn1-2	2.82 h	77.8%	> 200 µM	13.4%	> 200 µM	> 100 µM	–	0.325 h	Insoluble	–	–
[2H]C([2H])([2H])Oc1ccc2c(c1)C(=O)N1CCC[C@H]1c1c(C(=O)NCC)ncn1-2	21.3 h	93.5%	> 400 µM	94.8%	> 400 µM	> 400 µM	–	4.55 h	–	Non-Toxic	–
[2H]C([2H])([2H])Oc1ccc2c(c1)C(=O)N1CCC[C@H]1c1c(C(=O)N(C)C)ncn1-2	13.3 h	96.3%	> 400 µM	83.1%	> 400 µM	> 400 µM	–	24.7 h	–	Non-Toxic	–
[2H]C([2H])([2H])Oc1ccc2c(c1)C(=O)N1CCC[C@H]1c1c(C(=O)NC)ncn1-2	23.9 h	94.9%	> 400 µM	56.8%	> 400 µM	> 100 µM	–	1.29 h	–	–	–
CNC(=O)c1ncn2c1[C@@H]1CCCN1C(=O)c1cc(OC)ccc1-2	16.3 h	93.8%	> 400 µM	54.3%	> 400 µM	> 100 µM	–	1.08 h	–	Toxic	–
[2H]C([2H])([2H])Oc1ccc2c(c1)C(=O)N1CCC[C@H]1c1c(C(=O)NC(C)(C)C)ncn1-2	7.15 h	95.6%	> 400 µM	9.4%	> 400 µM	> 200 µM	21.5 h	–	–	Toxic	–
[2H]C([2H])([2H])Oc1ccc2c(c1)C(=O)N1CCC[C@H]1c1c(C(=O)OC(C)(C)C)ncn1-2	16.9 h	91.9%	> 400 µM	17.6%	> 200 µM	> 100 µM	–	0.428 h	–	–	–
COc1ccc2c(c1)C(=O)N1CCC[C@H]1c1c(C(=O)NC3CC3)ncn1-2	13.1 h	79.9%	> 400 µM	91.3%	> 400 µM	> 200 µM	0.222 h	–	–	–	–
CCNC(=O)c1ncn2c1[C@@H]1CCCN1C(=O)c1cc(OC)ccc1-2	12.2 h	90.7%	> 400 µM	50.1%	> 400 µM	> 400 µM	4.72 h	–	–	–	–
[2H]C([2H])([2H])Oc1ccc2c(c1)C(=O)N1CCC[C@H]1c1c(C(=O)OCC)ncn1-2	14 h	92.8%	> 400 µM	85.5%	> 400 µM	> 400 µM	–	5.85 h	–	–	–
CCSC(=O)c1ncn2c1[C@@H]1CCCN1C(=O)c1cc(OC)ccc1-2	–	–	> 100 µM	–	> 100 µM	> 100 µM	–	–	Insoluble	–	Insoluble

From ChEMBL document CHEMBL3992505, “Optimization of substituted imidazobenzodiazepines as novel asthma treatments” (Eur J Med Chem, 2017)
